Legend:
Rattus norvegicus [1] = assay: Tested for distribution of radioactivity in female rat tissue at 18 hr after intravenous administration in adrenal; format: ADME, organism-based; details: in vivo
In short: (§1)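 Female Fischer 344 rats (160–180 g), food and water ad libitum, received 5–10 μCi i.v. via lateral tail vein (1 mL Tween 80–EtOH–saline) under light Et₂O anesthesia. At each time they were anesthetized and decapitated, and organs were rinsed in saline, blotted, weighed and gamma counted. Values are % dose/g, mean and range of 3 rats.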

Rattus norvegicus [2] = assay: Tested for distribution of radioactivity in female rat tissue at 14d ay after intravenous administration in liver; format: ADME, organism-based; details: in vivo; in short: as §1
Rattus norvegicus [3] = assay: Tested for distribution of radioactivity in female rat tissue at 7 day after intravenous administration in adrenal; format: ADME, organism-based; details: in vivo, 168 h
In short: (§2)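 Female Fischer 344 rats (160–180 g), food and water ad libitum. Se-75-labeled steroid dissolved in EtOH, formulated in Tween 80–EtOH–saline; 5–10 μCi in 1 mL injected into a lateral tail vein under light Et₂O anesthesia. At each time point, 3 rats killed by decapitation under Et₂O. Organs rinsed with saline, blotted, weighed and gamma counted. Values are % dose/g, mean and range.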

Homo sapiens [4] = species: Homo sapiens; assay: Adsorbed radiation dose value was calculated to human spleen; format: functional
In short: (§3)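 Human absorbed radiation dose estimated by the standard MIRD method from rat tissue distribution (% dose/g, 1 h–21 days) and excretion data. Excretion came from three individually caged female rats, with urine and feces collected daily over 21 days.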

Homo sapiens [5] = species: Homo sapiens; assay: Adsorbed radiation dose value was calculated to human lungs; format: functional; in short: as §3
[6] = Adrenal/Tissue ratio calculated from percent dose per gram of tissue determined after 1 day intravenous administration from kidney; format: functional
In short: (§4)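 Female Fischer 344 rats (160–180 g), fed ad libitum. Steroid dissolved in EtOH, formulated in Tween 80–EtOH–saline, 5–10 μCi in 1 mL given into a lateral tail vein under light Et₂O anesthesia. Organs removed 1 day post-injection, rinsed, blotted, weighed and gamma counted, 3 rats per time point. Ratios taken from adrenal vs tissue % dose/g.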

Rattus norvegicus [7] = assay: Tested for distribution of radioactivity in female rat tissue at 18 hr after intravenous administration in liver; format: ADME, organism-based; details: in vivo; in short: as §1
Rattus norvegicus [8] = assay: Tested for distribution of radioactivity in female rat tissue at 1 hr after intravenous administration in kidney; format: ADME, organism-based; details: in vivo; in short: as §1
Homo sapiens [9] = species: Homo sapiens; assay: Adsorbed radiation dose value was calculated to human total body; format: functional; in short: as §3
Rattus norvegicus [10] = assay: Tested for distribution of radioactivity in female rat tissue at 7 day after intravenous administration in blood; format: ADME, organism-based; details: in vivo, 168 h; in short: as §2
Homo sapiens [11] = species: Homo sapiens; assay: Adsorbed radiation dose value was calculated to human ovaries; format: functional, Female gonad; in short: as §3
Rattus norvegicus [12] = assay: Tested for distribution of radioactivity in female rat tissue at 1 hr after intravenous administration in liver; format: ADME, organism-based; details: in vivo; in short: as §1
Rattus norvegicus [13] = assay: Tested for distribution of radioactivity in female rat tissue at 21 day after intravenous administration in liver; format: ADME, organism-based; details: in vivo, 504 h; in short: as §1
Homo sapiens [14] = species: Homo sapiens; assay: Adsorbed radiation dose value was calculated to human adrenals; format: functional, Adrenal gland; in short: as §3
Rattus norvegicus [15] = assay: Tested for distribution of radioactivity in female rat tissue at 6 hr after intravenous administration in kidney; format: ADME, organism-based; details: in vivo; in short: as §1
Rattus norvegicus [16] = assay: Tested for distribution of radioactivity in female rat tissue at 21 day after intravenous administration in blood; format: ADME, organism-based; details: in vivo, 504 h; in short: as §1
Rattus norvegicus [17] = assay: Tested for distribution of radioactivity in female rat tissue at 24 hr r after intravenous administration in blood; format: ADME, organism-based; details: in vivo; in short: as §1
Homo sapiens [18] = species: Homo sapiens; assay: Adsorbed radiation dose value was calculated to human kidney; format: functional; in short: as §3
Rattus norvegicus [19] = assay: Tested for distribution of radioactivity in female rat tissue at 14d ay after intravenous administration in adrenal; format: ADME, organism-based; details: in vivo; in short: as §1
Homo sapiens [20] = species: Homo sapiens; assay: Adsorbed radiation dose value was calculated to human small intestine; format: functional; in short: as §3
[21] = Adrenal/Tissue ratio calculated from percent dose per gram of tissue determined after 1 day intravenous administration from pancreas; format: functional
In short: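 Female Fischer 344 rats (160–180 g), food and water ad libitum, lightly anaesthetized with Et2O. [75Se]-labelled steroid was given in Tween 80–EtOH–saline, 5–10 μCi, by lateral tail-vein injection. Rats were killed by decapitation under Et2O; organs were rinsed, blotted, weighed and gamma-counted. Adrenal/tissue ratio is from % dose/g, mean of three rats per time point.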

[22] = Adrenal/Tissue ratio calculated from percent dose per gram of tissue determined after 1 day intravenous administration from spleen; format: functional; in short: as §4
[23] = Adrenal/Tissue ratio calculated from percent dose per gram of tissue determined after 1 day intravenous administration from liver; format: functional; in short: as §4
Homo sapiens [24] = species: Homo sapiens; assay: Adsorbed radiation dose value was calculated to human liver; format: functional; in short: as §3
Rattus norvegicus [25] = assay: Tested for distribution of radioactivity in female rat tissue at 18 hr after intravenous administration in kidney; format: ADME, organism-based; details: in vivo; in short: as §1
Rattus norvegicus [26] = assay: Tested for distribution of radioactivity in female rat tissue at 6 hr after intravenous administration in liver; format: ADME, organism-based; details: in vivo; in short: as §1
Rattus norvegicus [27] = assay: Tested for distribution of radioactivity in female rat tissue at 24 hr r after intravenous administration in ovaries; format: ADME, organism-based; details: in vivo; in short: as §1
Rattus norvegicus [28] = assay: Tested for distribution of radioactivity in female rat tissue at 1 hr after intravenous administration in blood; format: ADME, organism-based; details: in vivo; in short: as §1

Dose/g (Rattus norvegicus [1]): 42.97%
Dose/g (Rattus norvegicus [2]): 0.5%
Dose/g (Rattus norvegicus [3]): 29.5%
Dose/g (Rattus norvegicus [7]): 2.78%
Dose/g (Rattus norvegicus [8]): 1.31%
Dose/g (Rattus norvegicus [10]): 0.26%
Dose/g (Rattus norvegicus [12]): 6.73%
Dose/g (Rattus norvegicus [13]): 0.34%
Dose/g (Rattus norvegicus [15]): 1.69%
Dose/g (Rattus norvegicus [16]): 0.11%
Dose/g (Rattus norvegicus [17]): 0.71%
Dose/g (Rattus norvegicus [19]): 18.23%
Dose/g (Rattus norvegicus [25]): 1.87%
Dose/g (Rattus norvegicus [26]): 4.93%
Dose/g (Rattus norvegicus [27]): 5.29%
Dose/g (Rattus norvegicus [28]): 3.97%
SMILES: CC(C)[Se]CCC[C@H](C)[C@H]1CC[C@H]2[C@@H]3CC=C4C[C@@H](O)CC[C@]4(C)[C@H]3CC[C@]12C
Dose (Homo sapiens [4]): 3.4 rd mCi-1
Dose (Homo sapiens [5]): 3.2 rd mCi-1
Ratio [6]: 30
Dose (Homo sapiens [9]): 1.8 rd mCi-1
Dose (Homo sapiens [11]): 5.9 rd mCi-1
Dose (Homo sapiens [14]): 30 rd mCi-1
Dose (Homo sapiens [18]): 3.8 rd mCi-1
Dose (Homo sapiens [20]): 3.5 rd mCi-1
Ratio [21]: 46.4
Ratio [22]: 19.2
Ratio [23]: 27.1
Dose (Homo sapiens [24]): 3.7 rd mCi-1
